Data as given in ChEMBL document CHEMBL4706706, “Structure-activity relationship and mechanistic studies for a series of cinnamyl hydroxamate histone deacetylase inhibitors” (Bioorg Med Chem, 2021).
pIC50: −log10 of the molar value. The source made the active and inactive calls. The calls are words filed in the database; no cut-off is given here.

Tests used:
HCT-116 = experiment: Cytotoxicity against human HCT-116 cells assessed as reduction in cell viability measured after 72 hrs by MTT assay; type: functional, cell-based; conditions: HCT-116, 72 h
MCF7 = experiment: Cytotoxicity against human MCF7 cells assessed as reduction in cell viability measured after 72 hrs by MTT assay; type: functional, cell-based; conditions: MCF7, 72 h
NAMALVA [1] = experiment: Cytotoxicity against human NAMALVA cells assessed as reduction in cell viability measured after 72 hrs by MTT assay; type: functional, cell-based
Jurkat [2] = experiment: Cytotoxicity against human Jurkat cells assessed as reduction in cell viability measured after 72 hrs by MTT assay; type: functional, cell-based
NAMALVA [3] = experiment: Effect on phosphotyrosine expression in human NAMALVA cells at IC50 measured after 48 hrs by Western blot analysis; type: functional, cell-based
[4] = target: T1, Protein deacetylase HDAC6 (Homo sapiens, UniProt Q9UBN7); experiment: Inhibition of recombinant human full-length N-terminal GST-tagged HDAC6 (1 to 1215 residues) expressed in baculovirus infected Sf9 insect cells using RHKK(Ac)AMC as substrate preincubated for 5 to 10 mins followed by substrate addition and measured after 2 hrs by fluorescence assay
T1 sequence (Q9UBN7 whole entry): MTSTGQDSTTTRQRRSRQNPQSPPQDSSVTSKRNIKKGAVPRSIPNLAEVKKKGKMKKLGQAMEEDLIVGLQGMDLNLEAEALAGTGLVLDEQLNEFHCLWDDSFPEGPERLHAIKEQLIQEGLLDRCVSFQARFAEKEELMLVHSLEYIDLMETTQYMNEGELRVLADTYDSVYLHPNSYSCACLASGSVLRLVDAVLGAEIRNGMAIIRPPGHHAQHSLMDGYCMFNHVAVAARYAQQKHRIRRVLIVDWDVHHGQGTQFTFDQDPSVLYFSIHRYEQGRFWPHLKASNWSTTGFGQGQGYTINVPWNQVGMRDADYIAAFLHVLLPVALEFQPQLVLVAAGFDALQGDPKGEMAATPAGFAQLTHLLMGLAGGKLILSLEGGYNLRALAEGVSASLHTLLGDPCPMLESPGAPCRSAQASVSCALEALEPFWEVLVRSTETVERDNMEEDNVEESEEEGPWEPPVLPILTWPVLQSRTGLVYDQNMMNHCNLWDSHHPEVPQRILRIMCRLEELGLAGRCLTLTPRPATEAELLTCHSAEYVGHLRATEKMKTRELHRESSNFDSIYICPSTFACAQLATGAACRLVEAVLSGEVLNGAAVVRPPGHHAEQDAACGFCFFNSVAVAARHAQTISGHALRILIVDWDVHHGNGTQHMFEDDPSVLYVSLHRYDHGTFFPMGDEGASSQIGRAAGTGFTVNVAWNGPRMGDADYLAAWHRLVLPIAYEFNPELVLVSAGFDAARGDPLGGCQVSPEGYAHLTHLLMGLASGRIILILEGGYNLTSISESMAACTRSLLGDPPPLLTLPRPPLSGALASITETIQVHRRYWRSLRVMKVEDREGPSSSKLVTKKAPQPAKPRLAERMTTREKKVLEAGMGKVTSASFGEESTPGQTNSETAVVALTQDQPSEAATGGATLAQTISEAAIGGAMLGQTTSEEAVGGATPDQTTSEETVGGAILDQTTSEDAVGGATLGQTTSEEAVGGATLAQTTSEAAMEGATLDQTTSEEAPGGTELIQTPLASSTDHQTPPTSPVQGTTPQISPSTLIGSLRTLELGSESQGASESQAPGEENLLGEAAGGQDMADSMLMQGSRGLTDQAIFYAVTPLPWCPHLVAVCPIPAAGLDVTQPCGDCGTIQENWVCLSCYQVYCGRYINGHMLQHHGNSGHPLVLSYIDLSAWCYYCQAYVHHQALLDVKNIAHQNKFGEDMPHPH

[5] = target: T2, Histone deacetylase (Homo sapiens) (UniProt Q13547+O15379+Q9UBN7+Q92769+Q9UQL6+Q8WUI4+Q9BY41+Q96DB2+P56524+Q9UKV0+Q969S8); experiment: Inhibition of HDAC in human HeLa cell nuclear extracts at 100 uM relative to control; type: subcellular; conditions: Nucleus
In short: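 Total HDAC activity measured with HeLa nuclear extract as enzyme source; single dose of 100 µM run in duplicate.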

Jurkat [6] = experiment: Cytotoxicity against human Jurkat cells assessed as reduction in cell proliferation at IC50 measured after 48 hrs by Ki-67 staining based fluorescence assay; type: functional
In short: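 Ki-67 stained per kit instructions; mean fluorescence intensity by flow cytometry, normalized to untreated cells; at least three independent experiments, ANOVA with Bonferroni post-test.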

Jurkat [7] = experiment: Cytotoxicity against human Jurkat cells assessed as reduction in cell viability measured after 24 hrs MTT assay; type: functional, cell-based
Jurkat [8] = experiment: Induction of apoptosis in human Jurkat cells assessed as late apoptotic cells at 0.5 times IC50 measured after 48 hrs by Annexin V-FITC/7AAD staining based flow cytometry (reference value: 6.77%); type: functional
NAMALVA [9] = experiment: Induction of apoptosis in human NAMALVA cells assessed as viable cells at 0.5 times IC50 measured after 48 hrs by Annexin V-FITC/7AAD staining based flow cytometry (reference value: 90.4%); type: functional
Jurkat [10] = experiment: Effect on phosphoserine expression in human Jurkat cells at IC50 measured after 48 hrs by Western blot analysis; type: functional, cell-based
Jurkat [11] = experiment: Effect on phosphotyrosine expression in human Jurkat cells at IC50 measured after 48 hrs by Western blot analysis; type: functional, cell-based
NAMALVA [12] = experiment: Induction of apoptosis in human NAMALVA cells assessed as necrotic cells at 0.5 times IC50 measured after 48 hrs by Annexin V-FITC/7AAD staining based flow cytometry (reference value: 1.05%); type: functional
Jurkat [13] = experiment: Cytotoxicity against human Jurkat cells assessed as reduction in cell viability MTT assay; type: functional, cell-based; conditions: time 24-72 hrs, TDE = time-dependent effect
In short: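 Jurkat cells (2 × 10^4/well) in RPMI with 10% FBS and 1% penicillin–streptomycin, exposed 24, 48 and 72 h to compound (0.0032–50 μM); 1% DMSO as negative control. MTT at 0.5 mg/mL final for 3 h, formazan dissolved in 0.1 N HCl/isopropanol. IC50 with 95% confidence intervals from sigmoidal nonlinear regression; mean ± SEM.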

NAMALVA [14] = experiment: Effect on phosphoserine expression in human NAMALVA cells at IC50 measured after 48 hrs by Western blot analysis; type: functional, cell-based
Jurkat [15] = experiment: Induction of apoptosis in human Jurkat cells assessed as early apoptotic cells at 0.5 times IC50 measured after 48 hrs by Annexin V-FITC/7AAD staining based flow cytometry (reference value: 6.05%); type: functional
[16] = target: T2, Histone deacetylase (Homo sapiens); experiment: Inhibition of HDAC in human NAMALVA cells assessed as increase in gammaH2AX expression at IC50 measured after 48 hrs by Western blot analysis; type: cell-based
[17] = Cytotoxicity against human HS5 cells assessed as reduction in cell viability measured after 72 hrs by MTT assay; type: ADME, cell-based; conditions: HS5, 72 h
NAMALVA [18] = experiment: Induction of apoptosis in human NAMALVA cells assessed as late apoptotic cells at 0.5 times IC50 measured after 48 hrs by Annexin V-FITC/7AAD staining based flow cytometry (reference value: 3.52%); type: functional
Jurkat [19] = experiment: Induction of apoptosis in human Jurkat cells assessed as viable cells at 0.5 times IC50 measured after 48 hrs by Annexin V-FITC/7AAD staining based flow cytometry (reference value: 85.2%); type: functional
NAMALVA [20] = experiment: Induction of apoptosis in human NAMALVA cells assessed as early apoptotic cells at 0.5 times IC50 measured after 48 hrs by Annexin V-FITC/7AAD staining based flow cytometry (reference value: 5.07%); type: functional
Jurkat [21] = experiment: Induction of apoptosis in human Jurkat cells assessed as necrotic cells at 0.5 times IC50 measured after 48 hrs by Annexin V-FITC/7AAD staining based flow cytometry (reference value: 0.23%); type: functional
[22] = target: T2, Histone deacetylase (Homo sapiens); experiment: Inhibition of HDAC in human Jurkat cells assessed as increase in gammaH2AX expression at IC50 measured after 48 hrs by Western blot analysis; type: cell-based
[23] = target: T3, Protein deacetylase HDAC6 (Homo sapiens) (UniProt Q9UBN7); experiment: Inhibition of HDAC6 in human NAMALVA cells assessed as increase in acetylated alpha-tubulin expression at IC50 measured after 48 hrs by Western blot analysis; type: cell-based
T3 sequence (whole entry): T1 sequence (Q9UBN7 whole entry)

Jurkat [24] = experiment: Cytotoxicity against human Jurkat cells assessed as reduction in cell viability measured after 48 hrs MTT assay; type: functional, cell-based
[25] = target: T3, Protein deacetylase HDAC6 (Homo sapiens); experiment: Inhibition of HDAC6 in human Jurkat cells assessed as increase in acetylated alpha-tubulin expression at IC50 measured after 48 hrs by Western blot analysis; type: cell-based
[26] = Selectivity index, ratio of IC50 for human HS5 cells to IC50 for human Jurkat cells
[27] = Selectivity ratio of IC50 for human HCT-116 cells to IC50 for human NAMALVA cells; type: functional
[28] = Selectivity index, ratio of IC50 for human HS5 cells to IC50 for human NAMALVA cells
[29] = Selectivity ratio of IC50 for human HCT-116 cells to IC50 for human Jurkat cells; type: functional

Row | inhibition [16] | Structure (SMILES) | pIC50 (HCT-116) | pIC50 (MCF7) | pIC50 (NAMALVA [1]) | pIC50 (Jurkat [2]) | inhibition (NAMALVA [3]) | Activity (Jurkat [6]) | pIC50 (Jurkat [7]) | Activity (Jurkat [8]) [%] | Activity (NAMALVA [9]) [%] | inhibition (Jurkat [10]) | inhibition (Jurkat [11]) | Activity (NAMALVA [12]) [%] | Activity (Jurkat [13]) | inhibition (NAMALVA [14]) | Activity (Jurkat [15]) [%] | pIC50 [17] | Activity (NAMALVA [18]) [%] | Activity (Jurkat [19]) [%] | Activity (NAMALVA [20]) [%] | other results
1 |  | O=C(Nc1ccccc1)Nc1ccc(C(=O)NO)cc1 | 4.83 | < 4.30 | 6.28 | 5.60 |  |  |  |  |  |  |  |  |  |  |  |  |  |  |  | 
2 |  | COc1ccc(NC(=O)Nc2ccc(CCC(=O)NO)cc2)cc1 | 4.51 | < 4.30 | 5.70 | 5.55 |  |  |  |  |  |  |  |  |  |  |  |  |  |  |  | 
3 | Active | O=C(/C=C/c1ccc(NC(=O)Nc2ccc(Cl)cc2)cc1)NO | 4.52 | < 4.30 | 6.70 | 7.40 | inactive | Active | 5.59 | 4.28 | 72.5 | inactive | inactive | 0.68 | Tde | inactive | 7.92 | 5.77 | 8.85 | 88.4 | 17.9 | pIC50 [4]: 8.09; inhibition [5]: 93%; Activity (Jurkat [21]): 0.28%; inhibition [22]: Active; inhibition [23]: Active; pIC50 (Jurkat [24]): 6.22; inhibition [25]: Active
4 |  | COc1ccc(NC(=O)Nc2ccc(C(=O)NO)cc2)cc1 | 4.65 | < 4.30 | 5.32 | 5.10 |  |  |  |  |  |  |  |  |  |  |  |  |  |  |  | 
5 |  | O=C(CCc1ccc(NC(=O)Nc2ccccc2)cc1)NO | 4.79 | < 4.30 | 6.11 | 5.80 |  |  |  |  |  |  |  |  |  |  |  |  |  |  |  | 
6 | Active | O=C(/C=C/c1ccc(NC(=O)Nc2ccc([N+](=O)[O-])cc2)cc1)NO | 4.90 | < 4.30 | 6.24 | 7.05 | inactive | Active | 5.57 | 7.03 | 82.8 | inactive | inactive | 1.2 | Tde | inactive | 5.74 | 5.52 | 5.89 | 87.1 | 10.1 | Ratio IC50 [26]: 33; Ratio IC50 [27]: 22; Ratio IC50 [28]: 5; Activity (Jurkat [21]): 0.18%; Ratio IC50 [29]: 140; inhibition [22]: Active; inhibition [23]: Active; pIC50 (Jurkat [24]): 6.15; inhibition [25]: Active
